Blank lines part the entries; values can stand above or below the compound they belong to.
Experiments:
[1] = Cytotoxicity against human Hs 578T cells after 48 hrs by SRB assay; format: functional
786-0 = assay: Cytotoxicity against human 786-0 cells after 48 hrs by SRB assay; format: functional; conditions: 786-0, 48 h
NCI-H23 = assay: Cytotoxicity against human NCI-H23 cells after 48 hrs by SRB assay; format: functional; conditions: NCI-H23, 48 h
LOX IMVI = assay: Cytotoxicity against human LOX IMVI cells after 48 hrs by SRB assay; format: functional
RXF 393 = assay: Cytotoxicity against human […] cells after 48 hrs by SRB assay; format: functional; conditions: RXF 393, 48 h
HOP-92 = assay: Cytotoxicity against human HOP-92 cells after 48 hrs by SRB assay; format: functional; conditions: HOP-92, 48 h
BT-549 = assay: Cytotoxicity against human BT-549 cells after 48 hrs by SRB assay; format: functional; conditions: BT-549, 48 h
HL-60 = assay: Cytotoxicity against human HL-60 cells after 48 hrs by SRB assay; format: functional; conditions: HL-60, 48 h
SN12C = assay: Cytotoxicity against human SN12C cells after 48 hrs by SRB assay; format: functional
COLO 205 = assay: Cytotoxicity against human COLO205 cells after 48 hrs by SRB assay; format: functional; conditions: COLO 205, 48 h
MCF7 = assay: Cytotoxicity against human MCF7 cells after 48 hrs by SRB assay; format: functional; conditions: MCF7, 48 h
Mus musculus = assay: Antiinflammatory activity against TPA-induced ear edema in mouse; format: functional
Procedure, shortened: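 Specific-pathogen-free female ICR mice were housed five per cage at 24 ± 2 °C. Inflammation was induced on the ear with TPA at 1 µg/ear, and the test agent was applied per ear. Ear edema inhibition was expressed as ID50 in mg per ear.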

SF-295 = assay: Cytotoxicity against human SF-295 cells after 48 hrs by SRB assay; format: functional; conditions: SF-295, 48 h
MDA-MB-435 = assay: Cytotoxicity against human MDA-MB-435 cells after 48 hrs by SRB assay; format: functional; conditions: MDA-MB-435, 48 h
ACHN = assay: Cytotoxicity against human ACHN cells after 48 hrs by SRB assay; format: functional
[2] = Cytotoxicity against human Raji cells assessed as cell viability at 1000 molar ratio; format: cell-based; conditions: read-out: Activity
Procedure, shortened: (§1)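 Raji cells were treated with 32 pmol TPA to induce EBV early antigen activation. The test agent was added at 10, 100, 500 or 1000 mol ratio relative to TPA, and Raji cell viability was measured alongside EA activation.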

IGROV-1 = assay: Cytotoxicity against human IGROV1 cells after 48 hrs by SRB assay; format: functional; conditions: IGROV-1, 48 h
[3] = Cytotoxicity against human Raji cells assessed as cell viability at 10 molar ratio; format: cell-based; conditions: read-out: Activity; procedure, shortened: as §1
A549 = assay: Cytotoxicity against human A549 cells after 48 hrs by SRB assay; format: functional; conditions: A549, 48 h
NCI-H226 = assay: Cytotoxicity against human NCI-H226 cells after 48 hrs by SRB assay; format: functional; conditions: NCI-H226, 48 h
TK-10 = assay: Cytotoxicity against human TK-10 cells after 48 hrs by SRB assay; format: functional; conditions: TK-10, 48 h
Procedure, shortened: (§2)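 Tested in the NCI panel of 60 human tumour cell lines covering lung, colon, melanoma, renal, ovarian, breast and leukaemia. At least five concentrations were run in 10-fold dilutions starting from 10^-4 M. Exposure was continuous for 48 h. Growth or viability was estimated by sulforhodamine B protein staining, and GI50 values were reported.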

Raji [4] = assay: Inhibition of TPA-induced EBV-early antigen activation in human Raji cells at 1000 molar ratio relative to TPA; format: cell-based; set-up: scale not given: the % may be the effect or the level left; conditions: human gammaherpesvirus 4
SF-268 = assay: Cytotoxicity against human SF-268 cells after 48 hrs by SRB assay; format: functional; conditions: SF-268, 48 h
[5] = Inhibition of TPA-induced EBV-early antigen activation in human Raji cells relative to TPA; format: cell-based, human gammaherpesvirus 4
Malme-3M = assay: Cytotoxicity against human MALME-3M cells after 48 hrs by SRB assay; format: functional
MDA-MB-231 = assay: Cytotoxicity against human MDA-MB-231 cells after 48 hrs by SRB assay; format: functional; conditions: MDA-MB-231, 48 h
PC-3 = assay: Cytotoxicity against human PC-3 cells after 48 hrs by SRB assay; format: functional; conditions: PC-3, 48 h
SW-620 = assay: Cytotoxicity against human SW620 cells after 48 hrs by SRB assay; format: functional; conditions: SW-620, 48 h
UO-31 = assay: Cytotoxicity against human UO-31 cells after 48 hrs by SRB assay; format: functional; conditions: UO-31, 48 h; procedure, shortened: as §2
MOLT-4 = assay: Cytotoxicity against human MOLT-4 cells after 48 hrs by SRB assay; format: functional; conditions: MOLT-4, 48 h
T47D = assay: Cytotoxicity against human T47D cells after 48 hrs by SRB assay; format: functional; procedure, shortened: as §2
HT-29 = assay: Cytotoxicity against human HT-29 cells after 48 hrs by SRB assay; format: functional; conditions: HT-29, 48 h
KM12 = assay: Cytotoxicity against human KM12 cells after 48 hrs by SRB assay; format: functional; conditions: KM12, 48 h
SK-MEL-5 = assay: Cytotoxicity against human SK-MEL-5 cells after 48 hrs by SRB assay; format: functional; conditions: SK-MEL-5, 48 h
OVCAR-5 = assay: Cytotoxicity against human OVCAR5 cells after 48 hrs by SRB assay; format: functional; conditions: OVCAR-5, 48 h
[6] = Cytotoxicity against human HCT 116 cells after 48 hrs by SRB assay; format: functional; conditions: HCT-116, 48 h
K562 = assay: Cytotoxicity against human K-562 cells after 48 hrs by SRB assay; format: functional; conditions: K562, 48 h
HOP-62 = assay: Cytotoxicity against human HOP-62 cells after 48 hrs by SRB assay; format: functional; conditions: HOP-62, 48 h
NCI-H322M = assay: Cytotoxicity against human NCI-H322M cells after 48 hrs by SRB assay; format: functional
OVCAR-3 = assay: Cytotoxicity against human OVCAR-3 cells after 48 hrs by SRB assay; format: functional; conditions: OVCAR-3, 48 h
Raji [7] = assay: Inhibition of TPA-induced EBV-early antigen activation in human Raji cells at 100 molar ratio relative to TPA; format: cell-based; set-up: scale not given: the % may be the effect or the level left; conditions: human gammaherpesvirus 4
[8] = Cytotoxicity against human SK MEL28 cells after 48 hrs by SRB assay; format: functional; conditions: SK-MEL-28, 48 h
UACC-62 = assay: Cytotoxicity against human UACC-62 cells after 48 hrs by SRB assay; format: functional; conditions: UACC-62, 48 h; procedure, shortened: as §2
HCT-15 = assay: Cytotoxicity against human HCT-15 cells after 48 hrs by SRB assay; format: functional; conditions: HCT-15, 48 h
Raji [9] = assay: Inhibition of TPA-induced EBV-early antigen activation in human Raji cells at 500 molar ratio relative to TPA; format: cell-based; set-up: scale not given: the % may be the effect or the level left; conditions: human gammaherpesvirus 4
[10] = Cytotoxicity against human Raji cells assessed as cell viability at 500 molar ratio; format: cell-based; conditions: read-out: Activity; procedure, shortened: as §1
EKVX = assay: Cytotoxicity against human EKVX cells after 48 hrs by SRB assay; format: functional
OVCAR-8 = assay: Cytotoxicity against human OVCAR8 cells after 48 hrs by SRB assay; format: functional; conditions: OVCAR-8, 48 h
NCI-H522 = assay: Cytotoxicity against human NCI-H522 cells after 48 hrs by SRB assay; format: functional; conditions: NCI-H522, 48 h
NCI/ADR-RES = assay: Cytotoxicity against human NCI/ADR-RES cells after 48 hrs by SRB assay; format: functional
CAKI-1 = assay: Cytotoxicity against human Caki-1 cells after 48 hrs by SRB assay; format: functional; conditions: CAKI-1, 48 h
SK-MEL-2 = assay: Cytotoxicity against human SK-MEL-2 cells after 48 hrs by SRB assay; format: functional; conditions: SK-MEL-2, 48 h
NCI-H460 = assay: Cytotoxicity against human NCI-H460 cells after 48 hrs by SRB assay; format: functional; conditions: NCI-H460, 48 h
HCC 2998 = assay: Cytotoxicity against human HCC2998 cells after 48 hrs by SRB assay; format: functional; conditions: HCC 2998, 48 h
SNB-19 = assay: Cytotoxicity against human SNB-19 cells after 48 hrs by SRB assay; format: functional; conditions: SNB-19, 48 h
[11] = Cytotoxicity against human Raji cells assessed as cell viability at 100 molar ratio; format: cell-based; conditions: read-out: Activity; procedure, shortened: as §1
UACC-257 = assay: Cytotoxicity against human UACC-257 cells after 48 hrs by SRB assay; format: functional; conditions: UACC-257, 48 h; procedure, shortened: as §2
Raji [12] = assay: Inhibition of TPA-induced EBV-early antigen activation in human Raji cells at 10 molar ratio relative to TPA; format: cell-based; set-up: scale not given: the % may be the effect or the level left; conditions: human gammaherpesvirus 4

IC50 [5]: 473 molar ratio
Structure (SMILES): CCCCOC(=O)[C@H]1O[C@@H](O[C@H]2CC[C@]3(C)[C@H]4CC=C5[C@@H]6CC(C)(C)CC[C@]6(C(=O)O)CC[C@@]5(C)[C@]4(C)CC[C@H]3C2(C)C)[C@H](O[C@@H]2O[C@H](CO)[C@@H](O)[C@H](O)[C@H]2O)[C@@H](O[C@@H]2O[C@H](CO)[C@H](O)[C@H](O)[C@H]2O)[C@@H]1O
GI50 [1]: 38 µM
GI50 (786-0): 26.2 µM
GI50 (NCI-H23): 22.8 µM
GI50 (LOX IMVI): 18 µM
GI50 (RXF 393): 58.5 µM
GI50 (HOP-92): 33.2 µM
GI50 (BT-549): 21.5 µM
GI50 (HL-60): 22.3 µM
GI50 (SN12C): 21.8 µM
GI50 (COLO 205): 20.1 µM
GI50 (MCF7): 38.4 µM
ID50 (Mus musculus): 0.06 mg
GI50 (SF-295): 26 µM
GI50 (MDA-MB-435): 30.6 µM
GI50 (ACHN): 20.6 µM
viability at 1000 molar ratio [2]: 70%
GI50 (IGROV-1): > 100 µM
viability at 10 molar ratio [3]: > 80%
GI50 (A549): 34.1 µM
GI50 (NCI-H226): 29.2 µM
GI50 (TK-10): 33.3 µM
Activity (Raji [4]): 11%
GI50 (SF-268): 27.7 µM
GI50 (Malme-3M): 17.8 µM
GI50 (MDA-MB-231): 14.5 µM
GI50 (PC-3): 34.7 µM
GI50 (SW-620): 36.6 µM
GI50 (UO-31): 49.2 µM
GI50 (MOLT-4): 7.77 µM
GI50 (T47D): 48 µM
GI50 (HT-29): 34.2 µM
GI50 (KM12): 30.8 µM
GI50 (SK-MEL-5): 33.1 µM
GI50 (OVCAR-5): 28.8 µM
GI50 [6]: 20.6 µM
GI50 (K562): 23.2 µM
GI50 (HOP-62): 19.4 µM
GI50 (NCI-H322M): 19 µM
GI50 (OVCAR-3): > 100 µM
Activity (Raji [7]): 71%
GI50 [8]: 26.7 µM
GI50 (UACC-62): 20.9 µM
GI50 (HCT-15): 20.9 µM
Activity (Raji [9]): 49.3%
viability at 500 molar ratio [10]: > 80%
GI50 (EKVX): 24.4 µM
GI50 (OVCAR-8): 66.8 µM
GI50 (NCI-H522): 43.9 µM
GI50 (NCI/ADR-RES): 74 µM
GI50 (CAKI-1): 33.4 µM
GI50 (SK-MEL-2): 40.9 µM
GI50 (NCI-H460): 33.3 µM
GI50 (HCC 2998): 21.8 µM
GI50 (SNB-19): 22.5 µM
viability at 100 molar ratio [11]: > 80%
GI50 (UACC-257): 26.2 µM
Activity (Raji [12]): 100%

IC50 [5]: 471 molar ratio
Structure (SMILES): CCCCOC(=O)[C@H]1O[C@@H](O[C@H]2CC[C@]3(C)[C@H]4CC=C5[C@@H]6CC(C)(C)CC[C@]6(C(=O)O[C@@H]6O[C@H](CO)[C@@H](O)[C@H](O)[C@H]6O)CC[C@@]5(C)[C@]4(C)CC[C@H]3C2(C)C)[C@H](O)[C@@H](O[C@@H]2O[C@H](CO)[C@H](O)[C@H](O)[C@H]2O)[C@@H]1O
ID50 (Mus musculus): 0.06 mg
viability at 1000 molar ratio [2]: 70%
viability at 10 molar ratio [3]: > 80%
Activity (Raji [4]): 5.4%
Activity (Raji [7]): 70.1%
Activity (Raji [9]): 41.5%
viability at 500 molar ratio [10]: > 80%
viability at 100 molar ratio [11]: > 80%
Activity (Raji [12]): 100%

IC50 [5]: 480 molar ratio
Structure (SMILES): COC(=O)[C@H]1O[C@@H](O[C@H]2CC[C@]3(C)[C@H]4CC=C5[C@@H]6CC(C)(C)CC[C@]6(C(=O)O[C@@H]6O[C@H](CO)[C@@H](O)[C@H](O)[C@H]6O)CC[C@@]5(C)[C@]4(C)CC[C@H]3C2(C)C)[C@H](O)[C@@H](O[C@@H]2O[C@H](CO)[C@H](O)[C@H](O)[C@H]2O)[C@@H]1O
ID50 (Mus musculus): 0.1 mg
viability at 1000 molar ratio [2]: 70%
viability at 10 molar ratio [3]: > 80%
Activity (Raji [4]): 14.4%
Activity (Raji [7]): 74.3%
Activity (Raji [9]): 52.1%
viability at 500 molar ratio [10]: > 80%
viability at 100 molar ratio [11]: > 80%
Activity (Raji [12]): 100%

From ChEMBL document CHEMBL1158122, “Anti-inflammatory, anti-tumor-promoting, and cytotoxic activities of constituents of marigold (Calendula officinalis) flowers” (J Nat Prod, 2006)
